# ChEMBL document CHEMBL4007456, “Heterocyclyl Tetracyclines. 1. 7-Trifluoromethyl-8-Pyrrolidinyltetracyclines: Potent, Broad Spectrum Antibacterial Agents with Enhanced Activity against Pseudomonas aeruginosa” (2017)
# Tested on: Klebsiella pneumoniae
# Experiment: Antibacterial activity against gram-negative Klebsiella pneumoniae KP457 harboring blacTX-M-15 extended spectrum beta-lactamase gene by CLSI method
# Format: functional
# Outline: (§1)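 CLSI broth microdilution MIC in fresh cation-adjusted Mueller Hinton broth, supplemented with defibrinated horse blood where appropriate. Compounds serially diluted in sterile deionized water. Runs accepted when comparator antibiotics against ATCC quality-control strains fell within recommended ranges.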
row,Compound,MIC
1,CC1CCC(c2cc(O)c3c(c2C(F)(F)F)C[C@H]2C[C@H]4[C@H](N(C)C)C(O)=C(C(N)=O)C(=O)[C@@]4(O)C(O)=C2C3=O)N1C (stereo not given in full),8 µg/mL
2,CC(C)CN1CCC[C@H]1c1cc(O)c2c(c1C(F)(F)F)C[C@H]1C[C@H]3[C@H](N(C)C)C(O)=C(C(N)=O)C(=O)[C@@]3(O)C(O)=C1C2=O,> 32 µg/mL

# Tested on: Enterobacter cloacae
# Experiment: Antibacterial activity against gram-negative Enterobacter cloacae EC1603 harboring tet(A) by CLSI method
# Format: functional
# Outline: as §1
row,Compound,MIC
1,CC1CCC(c2cc(O)c3c(c2C(F)(F)F)C[C@H]2C[C@H]4[C@H](N(C)C)C(O)=C(C(N)=O)C(=O)[C@@]4(O)C(O)=C2C3=O)N1C (stereo not given in full),16 µg/mL
2,CC(C)CN1CCC[C@H]1c1cc(O)c2c(c1C(F)(F)F)C[C@H]1C[C@H]3[C@H](N(C)C)C(O)=C(C(N)=O)C(=O)[C@@]3(O)C(O)=C1C2=O,> 32 µg/mL

# Tested on: Staphylococcus aureus
# Experiment: Antibacterial activity against gram-positive Staphylococcus aureus SA158 harboring tet(K) by CLSI method
# Format: functional
# Outline: as §1
row,Compound,MIC
1,CC1CCC(c2cc(O)c3c(c2C(F)(F)F)C[C@H]2C[C@H]4[C@H](N(C)C)C(O)=C(C(N)=O)C(=O)[C@@]4(O)C(O)=C2C3=O)N1C (stereo not given in full),0.125 µg/mL
2,CC(C)CN1CCC[C@H]1c1cc(O)c2c(c1C(F)(F)F)C[C@H]1C[C@H]3[C@H](N(C)C)C(O)=C(C(N)=O)C(=O)[C@@]3(O)C(O)=C1C2=O,1 µg/mL

# Tested on: Burkholderia cenocepacia
# Experiment: Antibacterial activity against gram-negative Burkholderia cenocepacia BC240 by CLSI method
# Format: functional
# Outline: (§2)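 Defibrinated horse blood added where appropriate. Compounds serially diluted in sterile deionized water. Strains from ATCC unless otherwise noted. Runs accepted when comparator antibiotics fell within QC ranges for ATCC quality control strains.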
row,Compound,MIC
1,CC1CCC(c2cc(O)c3c(c2C(F)(F)F)C[C@H]2C[C@H]4[C@H](N(C)C)C(O)=C(C(N)=O)C(=O)[C@@]4(O)C(O)=C2C3=O)N1C (stereo not given in full),8 µg/mL
2,CC(C)CN1CCC[C@H]1c1cc(O)c2c(c1C(F)(F)F)C[C@H]1C[C@H]3[C@H](N(C)C)C(O)=C(C(N)=O)C(=O)[C@@]3(O)C(O)=C1C2=O,> 32 µg/mL

# Tested on: Enterococcus faecalis
# Experiment: Antibacterial activity against gram-positive Enterococcus faecalis EFs327 harboring tet(M) by CLSI method
# Format: functional
# Outline: as §1
row,Compound,MIC
1,CC1CCC(c2cc(O)c3c(c2C(F)(F)F)C[C@H]2C[C@H]4[C@H](N(C)C)C(O)=C(C(N)=O)C(=O)[C@@]4(O)C(O)=C2C3=O)N1C (stereo not given in full),2 µg/mL
2,CC(C)CN1CCC[C@H]1c1cc(O)c2c(c1C(F)(F)F)C[C@H]1C[C@H]3[C@H](N(C)C)C(O)=C(C(N)=O)C(=O)[C@@]3(O)C(O)=C1C2=O,1 µg/mL

# Tested on: Streptococcus pneumoniae
# Experiment: Antibacterial activity against gram-positive Streptococcus pneumoniae SP160 harboring tet(M) by CLSI method
# Format: functional
# Outline: as §1
row,Compound,MIC
1,CC1CCC(c2cc(O)c3c(c2C(F)(F)F)C[C@H]2C[C@H]4[C@H](N(C)C)C(O)=C(C(N)=O)C(=O)[C@@]4(O)C(O)=C2C3=O)N1C (stereo not given in full),0.0312 µg/mL
2,CC(C)CN1CCC[C@H]1c1cc(O)c2c(c1C(F)(F)F)C[C@H]1C[C@H]3[C@H](N(C)C)C(O)=C(C(N)=O)C(=O)[C@@]3(O)C(O)=C1C2=O,0.5 µg/mL

# Tested on: Escherichia coli
# Experiment: Antibacterial activity against gram-negative Escherichia coli EC107 by CLSI method
# Format: functional
# Outline: as §2, with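 “Broth microdilution MIC per CLSI in cation-adjusted Mueller Hinton broth, prepared fresh and held at 4 °C. Defibrinated” for “Defibrinated”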
row,Compound,MIC
1,CC1CCC(c2cc(O)c3c(c2C(F)(F)F)C[C@H]2C[C@H]4[C@H](N(C)C)C(O)=C(C(N)=O)C(=O)[C@@]4(O)C(O)=C2C3=O)N1C (stereo not given in full),0.5 µg/mL
2,CC(C)CN1CCC[C@H]1c1cc(O)c2c(c1C(F)(F)F)C[C@H]1C[C@H]3[C@H](N(C)C)C(O)=C(C(N)=O)C(=O)[C@@]3(O)C(O)=C1C2=O,4 µg/mL

# Tested on: Staphylococcus aureus
# Experiment: Antibacterial activity against gram-positive Staphylococcus aureus SA101 by CLSI method
# Format: functional
# Outline: as §2, with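 “Broth microdilution MIC per CLSI in cation-adjusted Mueller Hinton broth, prepared fresh and held at 4 °C. Defibrinated” for “Defibrinated”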
row,Compound,MIC
1,CC1CCC(c2cc(O)c3c(c2C(F)(F)F)C[C@H]2C[C@H]4[C@H](N(C)C)C(O)=C(C(N)=O)C(=O)[C@@]4(O)C(O)=C2C3=O)N1C (stereo not given in full),0.5 µg/mL
2,CC(C)CN1CCC[C@H]1c1cc(O)c2c(c1C(F)(F)F)C[C@H]1C[C@H]3[C@H](N(C)C)C(O)=C(C(N)=O)C(=O)[C@@]3(O)C(O)=C1C2=O,2 µg/mL

# Tested on: Staphylococcus aureus
# Experiment: Antibacterial activity against gram-positive Staphylococcus aureus SA161 harboring tet(M) by CLSI method
# Format: functional
# Outline: as §1
row,Compound,MIC
1,CC1CCC(c2cc(O)c3c(c2C(F)(F)F)C[C@H]2C[C@H]4[C@H](N(C)C)C(O)=C(C(N)=O)C(=O)[C@@]4(O)C(O)=C2C3=O)N1C (stereo not given in full),1 µg/mL
2,CC(C)CN1CCC[C@H]1c1cc(O)c2c(c1C(F)(F)F)C[C@H]1C[C@H]3[C@H](N(C)C)C(O)=C(C(N)=O)C(=O)[C@@]3(O)C(O)=C1C2=O,2 µg/mL

# Tested on: Stenotrophomonas maltophilia
# Experiment: Antibacterial activity against gram-negative Stenotrophomonas maltophilia SM256 by CLSI method
# Format: functional
# Outline: as §2, with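 “Broth microdilution MIC per CLSI in cation-adjusted Mueller Hinton broth, prepared fresh and held at 4 °C. Defibrinated” for “Defibrinated”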
row,Compound,MIC
1,CC1CCC(c2cc(O)c3c(c2C(F)(F)F)C[C@H]2C[C@H]4[C@H](N(C)C)C(O)=C(C(N)=O)C(=O)[C@@]4(O)C(O)=C2C3=O)N1C (stereo not given in full),2 µg/mL
2,CC(C)CN1CCC[C@H]1c1cc(O)c2c(c1C(F)(F)F)C[C@H]1C[C@H]3[C@H](N(C)C)C(O)=C(C(N)=O)C(=O)[C@@]3(O)C(O)=C1C2=O,> 32 µg/mL

# Tested on: Enterococcus faecium
# Experiment: Antibacterial activity against gram-positive Enterococcus faecium EFm404 harboring tet(M) by CLSI method
# Format: functional
# Outline: as §1
row,Compound,MIC
1,CC1CCC(c2cc(O)c3c(c2C(F)(F)F)C[C@H]2C[C@H]4[C@H](N(C)C)C(O)=C(C(N)=O)C(=O)[C@@]4(O)C(O)=C2C3=O)N1C (stereo not given in full),1 µg/mL
2,CC(C)CN1CCC[C@H]1c1cc(O)c2c(c1C(F)(F)F)C[C@H]1C[C@H]3[C@H](N(C)C)C(O)=C(C(N)=O)C(=O)[C@@]3(O)C(O)=C1C2=O,1 µg/mL

# Tested on: Escherichia coli
# Experiment: Antibacterial activity against gram-negative Escherichia coli EC155 harboring tet(A) by CLSI method
# Format: functional
# Outline: as §1
row,Compound,MIC
1,CC1CCC(c2cc(O)c3c(c2C(F)(F)F)C[C@H]2C[C@H]4[C@H](N(C)C)C(O)=C(C(N)=O)C(=O)[C@@]4(O)C(O)=C2C3=O)N1C (stereo not given in full),2 µg/mL
2,CC(C)CN1CCC[C@H]1c1cc(O)c2c(c1C(F)(F)F)C[C@H]1C[C@H]3[C@H](N(C)C)C(O)=C(C(N)=O)C(=O)[C@@]3(O)C(O)=C1C2=O,> 32 µg/mL

# Tested on: Acinetobacter baumannii
# Experiment: Antibacterial activity against gram-negative Acinetobacter baumannii AB250 by CLSI method
# Format: functional
# Outline: as §2, with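 “Broth microdilution MIC per CLSI in cation-adjusted Mueller Hinton broth, prepared fresh and held at 4 °C. Defibrinated” for “Defibrinated”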
row,Compound,MIC
1,CC1CCC(c2cc(O)c3c(c2C(F)(F)F)C[C@H]2C[C@H]4[C@H](N(C)C)C(O)=C(C(N)=O)C(=O)[C@@]4(O)C(O)=C2C3=O)N1C (stereo not given in full),2 µg/mL
2,CC(C)CN1CCC[C@H]1c1cc(O)c2c(c1C(F)(F)F)C[C@H]1C[C@H]3[C@H](N(C)C)C(O)=C(C(N)=O)C(=O)[C@@]3(O)C(O)=C1C2=O,> 32 µg/mL

# Tested on: Pseudomonas aeruginosa
# Experiment: Antibacterial activity against gram-negative Pseudomonas aeruginosa PA555 by CLSI method
# Format: functional
# Outline: as §2, with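 “Broth microdilution MIC per CLSI in cation-adjusted Mueller Hinton broth, prepared fresh and held at 4 °C. Defibrinated” for “Defibrinated”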
row,Compound,MIC
1,CC1CCC(c2cc(O)c3c(c2C(F)(F)F)C[C@H]2C[C@H]4[C@H](N(C)C)C(O)=C(C(N)=O)C(=O)[C@@]4(O)C(O)=C2C3=O)N1C (stereo not given in full),> 32 µg/mL
2,CC(C)CN1CCC[C@H]1c1cc(O)c2c(c1C(F)(F)F)C[C@H]1C[C@H]3[C@H](N(C)C)C(O)=C(C(N)=O)C(=O)[C@@]3(O)C(O)=C1C2=O,> 32 µg/mL

# Tested on: Proteus mirabilis
# Experiment: Antibacterial activity against gram-negative Proteus mirabilis PM385 by CLSI method
# Format: functional
# Outline: as §2, with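 “Broth microdilution MIC per CLSI in cation-adjusted Mueller Hinton broth, prepared fresh and held at 4 °C. Defibrinated” for “Defibrinated”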
row,Compound,MIC
1,CC1CCC(c2cc(O)c3c(c2C(F)(F)F)C[C@H]2C[C@H]4[C@H](N(C)C)C(O)=C(C(N)=O)C(=O)[C@@]4(O)C(O)=C2C3=O)N1C (stereo not given in full),4 µg/mL
2,CC(C)CN1CCC[C@H]1c1cc(O)c2c(c1C(F)(F)F)C[C@H]1C[C@H]3[C@H](N(C)C)C(O)=C(C(N)=O)C(=O)[C@@]3(O)C(O)=C1C2=O,> 32 µg/mL
